# PolyA inh: yeast polyadenylation inhibition; S. cerevisiae SKY197-pL101 polyadenylation reporter, beta-gal luminescence; efflux-impaired pdr1/pdr3 knockout yeast; score 100 = 6 SD above DMSO; activity score, % at 12 µM; 300,000 compounds, 0.02% hits; AID 1875;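 active = lowest replicate activity score at least 50, where 100 means six control SD above control mean; inconclusive = lowest score under 50 but half or more replicates reach 50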;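 note: yeast exposed to compound for 9 h at 30 °C; higher score means more reporter readthrough which indicates perturbed polyadenylation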
# Hsp70 activator: transcriptional activators of Hsp70; HeLa Hsp70 promoter luciferase reporter, luminescence; scaled: vehicle 0, proteasome-inhibitor control 100%; 200,000 compounds, 0.04% hits; activation, % at 10 µM;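 active = activation above the mean across all tested compounds plus 3 SD, cutoff set per campaign, cut at about 5.5% in these data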;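 note: 100% = MG132 at 30 µM as the positive control and 0% = DMSO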
# STAT3 activator: increases IL-6 driven STAT3 reporter signal; U3A cells, IL-6 STAT3-luciferase reporter, luminescence; 100% = signal with IL-6 EC80 alone; activation (% of control), % at 5.6 µM; 190,000 compounds, 0.91% hits; AID 871;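 active = activation above the screen-wide mean of compound activation plus 3 SD, cut at about 130% in these data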;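 note: 0% = background luminescence of wells with medium and substrate only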
#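 Test system: human U3A cells carrying STAT3-luciferase construct; control set: IL-6-only wells as 100% reference; timing: compound pre-incubation 1 h before IL-6, then 6 h stimulation at 37 °C; also added: IL-6 stimulus at 33 ng/mL final; evaluation: % activation versus median of IL-6-stimulated wells; detection: reporter luminescence signal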
# PERK inhibitor: human PERK inhibition, primary cell-based screen; CHO PERK-DD fusion, SEAP luminescence translation reporter; inhibition, % at 5.6 µM; 220,000 compounds, 0.17% hits; AID 1416;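 active = inhibition above the mean inhibition of all tested compounds plus 3 SD, set separately per screening campaign, cut at about 2.9% in these data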;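 note: PERK kinase domain activated by AP20187 dimerizer at 100 nM; 0% = DMSO with dimerizer and 100% = rapamycin at 8.4 µM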
# Target sequence (Q9NZJ5 whole entry, looked up, the tested form may be a part): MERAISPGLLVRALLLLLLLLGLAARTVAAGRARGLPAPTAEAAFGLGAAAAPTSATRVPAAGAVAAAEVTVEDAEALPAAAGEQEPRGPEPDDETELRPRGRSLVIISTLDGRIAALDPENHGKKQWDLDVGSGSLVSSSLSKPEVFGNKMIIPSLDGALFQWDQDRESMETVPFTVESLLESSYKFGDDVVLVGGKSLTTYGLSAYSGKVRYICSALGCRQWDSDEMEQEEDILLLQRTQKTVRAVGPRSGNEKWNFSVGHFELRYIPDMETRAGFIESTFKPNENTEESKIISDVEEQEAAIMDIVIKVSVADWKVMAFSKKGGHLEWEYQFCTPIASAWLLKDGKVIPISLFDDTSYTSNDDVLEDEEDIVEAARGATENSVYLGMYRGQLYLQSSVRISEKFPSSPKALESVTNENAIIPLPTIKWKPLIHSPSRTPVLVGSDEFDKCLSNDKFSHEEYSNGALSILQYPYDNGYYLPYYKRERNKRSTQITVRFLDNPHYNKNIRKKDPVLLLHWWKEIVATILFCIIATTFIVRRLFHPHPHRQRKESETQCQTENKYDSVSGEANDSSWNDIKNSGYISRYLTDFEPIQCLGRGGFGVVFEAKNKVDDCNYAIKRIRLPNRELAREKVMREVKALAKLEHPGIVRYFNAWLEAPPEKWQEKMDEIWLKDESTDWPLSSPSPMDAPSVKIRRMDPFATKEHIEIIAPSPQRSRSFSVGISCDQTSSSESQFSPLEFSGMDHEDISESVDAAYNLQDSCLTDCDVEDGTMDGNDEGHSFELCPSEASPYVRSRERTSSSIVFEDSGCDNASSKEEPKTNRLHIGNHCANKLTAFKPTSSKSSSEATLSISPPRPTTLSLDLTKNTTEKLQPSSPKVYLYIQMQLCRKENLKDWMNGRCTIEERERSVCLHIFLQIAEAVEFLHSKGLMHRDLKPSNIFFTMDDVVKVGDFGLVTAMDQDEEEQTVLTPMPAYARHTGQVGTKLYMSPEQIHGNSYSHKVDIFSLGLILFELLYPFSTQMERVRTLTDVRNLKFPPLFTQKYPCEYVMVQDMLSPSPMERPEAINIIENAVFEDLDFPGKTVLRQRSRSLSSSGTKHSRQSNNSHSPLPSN
# HSF1 inh: HSF1 inhibition | activity change, negative = inhibition, % at 7.5 µM (by protocol) | NIH3T3-HGL HSE-luciferase, MG132-induced, luminescence 8 h; stronger effect = lower value | 300,000 compounds, 0.77% hits;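 active = more than half of replicate wells show activity change below -50%, luminescence cut by over half; inconclusive = some wells, but at most half, below -50%; inactive = no replicate well below -50%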;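 note: luciferase reports HSF-1 transcriptional activity via heat shock element; 0% = median of DMSO wells and -100% = zero luminescence signal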
# AHR act: human AHR activation; P35869; AHR-responsive luciferase reporter cells, luminescence; activation, % at 5 µM; 320,000 compounds, 2.5% hits; AID 2796; in the data active = activation above about 47%;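 note: 0% = vehicle wells and 100% = reference agonist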
# Numbers without * were called inactive; ? = inconclusive; · = not tested or not shown. The list is not random: actives were taken first. Their share in the collection is about 3.6%.
SMILES,PolyA inh,Hsp70 activator,STAT3 activator,PERK inhibitor,HSF1 inh,AHR act
COc1ccc(NC(=O)N(C)C[C@H]2Oc3c(NS(=O)(=O)c4cccs4)cccc3C(=O)N([C@@H](C)CO)C[C@@H]2C)cc1,·,·,·,·,·,0
Cc1ccccc1N(CC(=O)Nc1ccc(F)cc1)S(C)(=O)=O,-6,0,89,0,0,69*
O=c1nc2sc3ccccc3n2c(=O)n1-c1ccc(Cl)cc1,0,0,98,0,9,52*
O=C1c2ccccc2C(Nc2ccc3c(c2)OCCO3)N1c1ccc(Cl)cn1 (configuration not stated),-4,0,92,0,-54*,5
COc1ccc(COC(=O)c2ccc(C)c(S(=O)(=O)N3CCOCC3)c2)cc1F,8,·,·,·,0,1
Cc1ccc(S(=O)(=O)N2CCC(C(=O)NNC(=O)C3CC3)CC2)cc1Cl,12,0,102,0,1,1
COc1ccc(S(=O)(=O)Cc2ccc(C(=O)NCc3ccc(C)cc3)o2)cc1,-9,·,·,·,1,1
Cc1cc(C(=O)CSc2nnc3ccccn23)c(C)n1-c1ccccc1,-4,-1,18,0,-81*,-8
O=C(Nc1nnc(CCN2CCCCC2)s1)c1ccccc1Cl,-17,0,94,0,-2,1
O=C(Cc1csc(Nc2nc(=S)[nH]c3ccccc23)n1)N1CCN(c2cccc(C(F)(F)F)c2)CC1,1,0,135*,0,-7,15
COc1ccc(NC(=O)C2Cc3ccccc3O/C2=N\O)cc1 (configuration not stated),-13,·,·,·,7,·
Nc1[nH]n(-c2ccccc2)c(=O)c1N=Nc1ccccc1,-6,·,·,2,41,33
CCCCN(C)CCNC(=O)c1cc2c(-c3ccccc3F)nn(C)c2s1,-13,·,·,·,-63*,18
Cc1cc(/C=C\c2ccccc2)nc2ccccc12,-40,0,130,0,17,62*
COc1ccc2oc(C(=O)OCC(=O)N(C)CC(=O)Nc3ccc(C)cc3)c(C)c2c1,4,·,·,·,-51*,0
O=S1(=O)CCS(=O)(=O)C1c1ccccc1,11,·,·,·,8,-1
COc1ccc(C2c3[nH]c4ccccc4c3C[C@H]3C(=O)N(c4ccccc4C(=O)N4CCC[C@H]4C(=O)O)C(=O)N23)cc1 (some centres not stated),5,·,·,·,0,9
Cn1cc([N+](=O)[O-])c(C(=O)NCc2ccco2)n1,0,0,105,3.8*,-7,4
CCc1cccc(C)c1NC(=O)COC(=O)c1cc([N+](=O)[O-])ccc1N1CCOCC1,7,·,·,·,-1,1
Cc1ccc(-c2nc3cc(N)ccc3o2)cc1,-17,0,51,1,10,73*
O=C1c2ccccc2C(Nc2ccc(F)c(Cl)c2)N1c1ccccn1 (configuration not stated),1,0,97,1,9,5
Cc1cc(NC(=O)C(C)SCC(=O)N(C)CC(=O)Nc2ccc(F)cc2)no1 (configuration not stated),-4,·,·,·,5,0
COc1ccc(-c2csc(Nc3cc(C)ccn3)n2)cc1C,1,·,·,·,17,1
Cc1cc(C(=O)COC(=O)c2n[nH]c3ccccc23)c(C)n1CC1CCCO1 (configuration not stated),22,0,47,-1,-80*,3
CN(c1ccccc1C(=O)Nc1ccccc1-c1ccccc1)S(C)(=O)=O,2,·,·,·,3,·
SMILES,PolyA inh,Hsp70 activator,STAT3 activator,PERK inhibitor,HSF1 inh,AHR act
CCOc1ccccc1-c1nc(-c2ccncc2)no1,-18,0,88,0,9,48*
Cn1c(C(=O)Nc2ccc3c(c2)OCCO3)cc2sccc21,-11,0,77,0,0,42
COc1ccc(C(C(=O)NC2CCCCC2)N(C(=O)c2ccco2)c2ccccc2C(C)=O)cc1OC (configuration not stated),4,·,·,·,-3,2
O=C(Nc1nc2ccccc2[nH]1)c1cc2ccccc2o1,-2,0,80,0,21,56*
CC(=O)c1c(C)[nH]c(C(=O)Nc2cccnc2)c1C,5,0,101,1,-2,57*
Cc1cc(Cl)ccc1NC(=O)CN(C)C1=NS(=O)(=O)c2ccccc21,·,·,·,·,·,2
Cc1c(NC(=O)c2ccc3nsnc3c2)cccc1[N+](=O)[O-],-15,·,·,·,2,52*
O=C(CCSCc1ccccc1F)NCc1ccc(F)cc1,-11,·,·,·,-5,4
Cc1cc(-c2n[nH]c(=S)n2/N=C/c2c[nH]c3ccccc23)n[nH]1,5,·,·,1,3,7
CCn1cnc2c(NCCc3cccnc3)nc(C#N)nc21,·,·,·,·,·,71*
O=C(C1CCN(S(=O)(=O)c2ccccc2)CC1)N1CCN(Cc2ccccc2)CC1,-5,·,·,·,-8,·
Cc1cc(C(=O)COC(=O)c2ccccc2Br)c(C)n1CC1CCCO1 (configuration not stated),-10,·,·,0,-91*,-3
Cc1ccc(S(=O)(=O)CCC(=O)Nc2ccc(Br)cc2)cc1,-8,·,·,·,-67*,4
CC(Cc1cccnc1)NC(=O)c1cc(COc2c(F)cccc2F)on1 (configuration not stated),-1,·,·,·,5,48*
O=C(CCl)NN1C(=O)NC(c2ccccc2)(c2ccccc2)C1=O,-5,·,·,·,4,1
CSc1nc(N(C)C)c2ccccc2n1,-22,0,99,1,-4,-2
CCn1c(/C=C/c2cccc([N+](=O)[O-])c2)nc2ccccc2c1=O,-17,0,94,0,1,68*
N#CC(C#N)=C/C=C(\Nc1ccc(Cl)cc1)c1ccc(Cl)cc1,-7,·,·,1,-5,120*
CCOc1ccccc1N1CCN(Cc2cn[nH]c2-c2ccc(F)cc2)CC1,2,·,·,-1,11,6
Cc1cccc(NC(=S)N/N=C2\CC(C)(C)Oc3ccc(O)cc32)c1,4,0,102,1,5,45
CSC(=NC#N)N1CCN(c2ccc(Cl)cc2)CC1,15,0,107,0,27,73*
CC(=O)NNC(=O)CN1C(=O)/C(=C/c2ccccc2)SC1=S,-2,·,·,1,-2,5
CCOC(=O)c1c(-c2ccccc2)n(C)c2ccc(O)cc12,-14,0,97,-1,-57*,9
COc1ccc(CNC(=O)COC(=O)c2cc(S(=O)(=O)N3CCOCC3)ccc2O)cc1OC,·,·,·,·,·,-1

# Screens as filed in PubChem BioAssay.
